Experimental data published in ChEMBL document CHEMBL4513216, “Probing the Open Global Health Chemical Diversity Library for Multistage-Active Starting Points for Next-Generation Antimalarials” (ACS Infect Dis, 2020).

Test: Toxicity liver stage against HepG2, at 10uM
Assay type: cell-based
Parameters: test concentration 10 uM, cell line HepG2-A16-CD81EGFP
Settings: human, HepG2-A16-CD81EGFP cells; read-out: INHIBITION
Summary of the method: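 Uninfected HepG2-A16-CD81EGFP cells, 3 × 10^3 per well, 1536-well, plated on prespotted compound at 10 μM final, parasite-free screening media added to match infected plates; puromycin 10 μM positive, DMSO 0.5% negative; run in parallel with 48 h PbLuc assay at 37 °C, 5% CO2; viability by CellTiter-Glo luminescence, normalized to controls.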

| SMILES | cytotoxicity at 10 µM [%] |
| --- | --- |
| CCC(NS(C)(=O)=O)c1ccccc1OC (configuration not stated) | -43.1 |
| CC1=C(c2ccc(C(C)C)cc2)S(=O)(=O)N=C1N1CCc2ccccc21 | -16.8 |
| Cc1ccsc1C1CCCCCN1Cc1cn(C)nc1C (configuration not stated) | -4.38 |
| O=S(=O)(Nc1cnc(N2CCOCC2)nc1)c1cccc(F)c1 | -19.2 |
| Cn1cnnc1SCc1cc2c(cc1Br)OCO2 | 6.44 |
| O=c1cc(-c2ccccc2)nc2n1CCCCC2 | 1.36 |
| O=C(CCSC1CCc2ccccc2NC1=O)NCCCO (configuration not stated) | -5.65 |
| Cc1cccc(C(=O)NCCCN2CCN(c3ccccc3)CC2)c1 | 7.67 |
| CNC(=O)c1cccc(CC2COCCN(Cc3ccsc3)C2)n1 (configuration not stated) | -0.257 |
| O=C(c1ccncc1)N1CCC(c2nc(O)cc(-c3cccnc3)n2)C1 (configuration not stated) | -0.0788 |
| Cc1ccnc(N2CCC(OCCN3CCCCC3)C2)n1 (configuration not stated) | -49.4 |
| O=S(=O)(NCCCn1cncn1)c1ccc2c(c1)OCCCO2 | 3.51 |
| CN(C)C(=O)c1ccccc1NC(=O)N[C@@H]1c2ccccc2C[C@@H]1O | -43.1 |
| COC(=O)CSCc1nc(-c2ccc(Cl)cc2)no1 | 3.77 |
| O=C(CC1CCCC1)NCCn1nc2ccccn2c1=O | 9.97 |
| Cc1cc(N2CCN(c3nc4ccccc4cc3CO)CC2)nc(C)n1 | 7.86 |
| Cc1cc(C(=O)NCCN2CCCc3ccccc32)[nH]n1 | 0.868 |
| CC(C(=O)Nc1ccc2ccccc2c1)N1CCC(n2ccnc2)CC1 (configuration not stated) | -4 |
| Cc1nnc2n1CCN(Cc1c(Cl)ccc3cccnc13)C2 | 8.25 |
| Cc1noc(C)c1C(=O)N1CCSc2ccc(Cl)cc21 | -108 |
| Cn1cnc2c1CCN(CCCOc1ccc(S(C)(=O)=O)cc1)C2 | 4.94 |
| Cc1cc2n(n1)CC(CNC1CCN(c3ccc(F)cc3)CC1)CN2 (configuration not stated) | -10.3 |
| O=C(NS(=O)(=O)c1ccccc1Cl)c1cccc2c1OCCO2 | -11 |
| Cn1cccc1C(=O)N1CCc2ncnc(N3CCCC3)c2CC1 | -1.31 |

| SMILES | cytotoxicity at 10 µM [%] |
| --- | --- |
| O=C(c1ccco1)N1CCC2(CC1)C(=O)NCCN2CC1CC1 | 4.3 |
| O=C(CCc1ccccc1F)N1CCCC(OCc2cccnc2)C1 (configuration not stated) | -5.44 |
| CN(c1ncccc1CNS(=O)(=O)N1CCOCC1)C1CCCCC1 | 6.39 |
| CCc1csc(CNCC(=O)Nc2ccc(Cl)c(C)c2)n1 | 5.33 |
| COC(=O)c1cccc(-c2nc(CC3CCN(C)CC3)no2)c1 | -1.6 |
| Cc1nc(N(CCC(N)=O)Cc2ccccc2)c2nc(C)oc2n1 | -3.86 |
| COc1ncc(-c2cc(NCCN(C)C)nc3[nH]ccc23)c(OC)n1 | -20.7 |
| CN(CC1(CO)CCC1)C(=O)C1CCC(=O)N(Cc2ccc(Cl)cc2)C1 (configuration not stated) | -11.2 |
| CN(C)CCN(Cc1ccsc1)C(=O)C1=NNC(=O)CC1 | 6.62 |
| Cc1nn(C)c(C)c1CN(C)C1CCN(c2ncnc3[nH]cnc23)CC1 | -76.7 |
| O=C(NCCC1COc2ccccc2O1)c1ccc(-c2cn[nH]c2)nc1 (configuration not stated) | 4.65 |
| CC(C(=O)NCCN1CCCCCC1)n1cncn1 (configuration not stated) | -1.4 |
| O=C(Nc1cccc(N2CCCC2)c1)C1CCCN1c1nccs1 (configuration not stated) | -6.08 |
| CC(C)Cc1noc(CN2CCN(CCO)CC2)n1 | -1.22 |
| CCn1c(CN2CCC(O)(C(=O)OC)CC2)nc2c(F)cccc21 | -9.73 |
| c1coc(-c2noc(CN3CCCC(Cn4cncn4)C3)n2)c1 (configuration not stated) | -7.23 |
| Cc1ccc(C(=O)CCC(=O)N2CCC(c3nncn3C)CC2)cc1 | -9.86 |
| CCC1CN(CC(=O)N2CCC2)CCN1CCOC (configuration not stated) | -9.78 |
| Cn1ccc(C(=O)NCc2cccc(CN3CCCC3)c2)cc1=O | -3.07 |
| COc1ccccc1C1(NCc2c(C)nc3c(C)cccn23)CCCC1 | 15.2 |
| COc1ccc(CN)c(OC(F)F)c1 | -41.7 |
| C=c1cc(C)oc1=C1NC(c2c(C)ncc3c2CCNC3)=NO1 | -0.132 |
| NCC1CCC(C(NC(=O)c2ccccc2)c2ccccn2)CC1 (configuration not stated) | 0 |
